Results: ChEMBL document CHEMBL2417547 (J Med Chem, 2013)

Tests used:
Cytochrome P450 2A6 = biological target: T1, Cytochrome P450 2A6 (Homo sapiens, UniProt P11509); assay: Inhibition of CYP2A6 (unknown origin) using coumarin as substrate; assay type: ADME
T1 sequence (P11509 whole entry): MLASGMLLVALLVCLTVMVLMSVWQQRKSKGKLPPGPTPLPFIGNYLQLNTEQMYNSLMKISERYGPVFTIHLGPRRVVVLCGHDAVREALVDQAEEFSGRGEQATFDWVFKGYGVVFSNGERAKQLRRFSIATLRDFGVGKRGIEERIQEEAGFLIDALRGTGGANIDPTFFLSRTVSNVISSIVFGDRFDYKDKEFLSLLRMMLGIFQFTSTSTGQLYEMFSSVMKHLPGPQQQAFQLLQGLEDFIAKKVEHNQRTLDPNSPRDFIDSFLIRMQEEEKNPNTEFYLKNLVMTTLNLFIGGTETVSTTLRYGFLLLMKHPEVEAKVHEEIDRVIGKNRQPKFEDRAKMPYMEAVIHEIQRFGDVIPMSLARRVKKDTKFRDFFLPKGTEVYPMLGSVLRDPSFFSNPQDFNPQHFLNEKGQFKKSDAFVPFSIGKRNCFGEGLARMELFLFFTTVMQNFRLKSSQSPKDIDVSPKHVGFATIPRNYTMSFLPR
Summary of the method: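 Commercial CYP2A6/coumarin inhibitor screening kit with coumarin as substrate at 3 μM, run per the kit instructions. IC50 determined.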

[1] = biological target: T2, Cytochrome P450 11B1, mitochondrial (Rattus norvegicus, UniProt P15393); assay: Inhibition of rat CYP11B1 expressed in hamster V79MZh cells using [1,2-3H]-11-deoxycorticosterone as substrate; assay type: cell-based
T2 sequence (P15393 whole entry): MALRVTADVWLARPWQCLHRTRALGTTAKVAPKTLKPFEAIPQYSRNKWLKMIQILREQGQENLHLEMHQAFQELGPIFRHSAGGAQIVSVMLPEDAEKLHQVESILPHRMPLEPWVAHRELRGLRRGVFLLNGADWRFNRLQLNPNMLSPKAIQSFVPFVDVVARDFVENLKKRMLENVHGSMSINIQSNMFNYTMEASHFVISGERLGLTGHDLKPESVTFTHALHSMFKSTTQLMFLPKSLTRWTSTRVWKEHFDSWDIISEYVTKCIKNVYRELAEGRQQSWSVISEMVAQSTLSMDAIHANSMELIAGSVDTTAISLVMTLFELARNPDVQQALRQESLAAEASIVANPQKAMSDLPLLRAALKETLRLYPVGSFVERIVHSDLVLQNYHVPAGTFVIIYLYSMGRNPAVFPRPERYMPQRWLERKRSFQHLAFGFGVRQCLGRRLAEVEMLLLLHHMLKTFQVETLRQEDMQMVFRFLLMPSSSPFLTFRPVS
Summary of the method: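 V79MZh cells expressing rat CYP11B1 were incubated with [1,2-3H]-11-deoxycorticosterone (100 nM) and inhibitor at varying concentrations. IC50 is the mean of more than three repeats.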

CYP17 = biological target: T3, CYP17 (Homo sapiens, UniProt P05093); assay: Inhibition of human CYP17 expressed in Escherichia coli co-expressing rat NADPH-P450 reductase using progesterone as substrate at 2 uM relative to control; settings: probe progesterone
T3 sequence (P05093 whole entry): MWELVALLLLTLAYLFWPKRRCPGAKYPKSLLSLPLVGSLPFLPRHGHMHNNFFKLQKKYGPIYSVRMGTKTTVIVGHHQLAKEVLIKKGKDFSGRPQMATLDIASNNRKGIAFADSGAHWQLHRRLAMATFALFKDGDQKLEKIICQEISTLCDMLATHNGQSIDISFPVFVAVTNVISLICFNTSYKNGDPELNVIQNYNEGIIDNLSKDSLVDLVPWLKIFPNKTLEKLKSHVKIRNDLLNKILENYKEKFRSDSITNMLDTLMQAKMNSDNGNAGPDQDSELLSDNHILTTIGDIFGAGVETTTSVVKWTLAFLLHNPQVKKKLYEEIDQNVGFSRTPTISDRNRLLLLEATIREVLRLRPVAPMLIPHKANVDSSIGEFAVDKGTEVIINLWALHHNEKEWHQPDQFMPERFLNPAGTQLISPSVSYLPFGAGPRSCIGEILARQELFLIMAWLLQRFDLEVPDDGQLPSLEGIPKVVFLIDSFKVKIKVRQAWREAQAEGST
Summary of the method: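 Human CYP17 expressed in E. coli, co-expressing rat NADPH-P450 reductase. Progesterone substrate at 25 μM with NADPH cofactor. Test compound at 2 μM. Percent inhibition is the mean of at least three experiments (deviations <25%); values ≤5% are treated as not significant.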

Cc1cncc(Cc2ccc(-c3ccccc3)nc2)c1
IC50 (Cytochrome P450 2A6): 106 µM | IC50 [1]: 2440 nM | inhibition at 2 µM (CYP17): 5%
